Source: ChEMBL document CHEMBL1649236, “The structure of the dizinc subclass B2 metallo-beta-lactamase CphA reveals that the second inhibitory zinc ion binds in the histidine site” (Antimicrob Agents Chemother, 2009)

Experiments:
Aeromonas hydrophila [1] = experiment: Activity of Aeromonas hydrophila metallo-betalactamase CphA N233A mutant expressed in Escherichia coli BL21(DE3) by spectrophotometric analysis in presence of < 0.4 uM zinc ions
Summary of the method: (§1)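 Steady-state kinetics (kcat, Km, kcat/Km) at 30°C in 15 mM cacodylate pH 6.5, no added Zn2+ (free [Zn2+] < 0.4 µM), enzyme as the mono-zinc form (one Zn per molecule). Substrates imipenem, nitrocefin and CENTA. N233A mutant from E. coli BL21 (DE3) pLysS Star, purified to homogeneity, mass checked by ESI-MS. Standard errors below 10%.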

Aeromonas hydrophila [2] = experiment: Ratio of Kcat to Km for Aeromonas hydrophila metallo-betalactamase CphA N233A mutant expressed in Escherichia coli BL21(DE3) by spectrophotometric analysis in presence of < 0.4 uM zinc ions; summary of the method: as §1

Row | Structure (SMILES) | Km (Aeromonas hydrophila [1]) [µM] | kcat (Aeromonas hydrophila [1]) [s⁻¹] | kcat/Km (Aeromonas hydrophila [2]) [M⁻¹ s⁻¹]
1 | O=C(Cc1cccs1)N[C@@H]1C(=O)N2C(C(=O)O)=C(CSc3ccc([N+](=O)[O-])c(C(=O)O)c3)CS[C@H]12 | 14 | 0.0035 | 250
2 | C[C@@H](O)[C@H]1C(=O)N2C(C(=O)O)=C(SCCNC=N)C[C@H]12 | > 1000 | > 700 | 700000
3 | O=C(Cc1cccs1)N[C@@H]1C(=O)N2C(C(=O)O)=C(/C=C/c3ccc([N+](=O)[O-])cc3[N+](=O)[O-])CS[C@H]12 | 55 | 0.03 | 520
